Structures are written as SMILES. In brackets after ≈: the same amount, converted by molar mass.

For experiment [1], the system named is Mycolicibacterium smegmatis. Briefly: Antimicrobial activity against Mycobacterium smegmatis str. MC2 155 ATCC 700084 incubated for 72 hrs in Mueller-Hinton broth medium by MTT assay. The format is functional. The settings on record: MC2 155 ATCC 700084, 72 h. An outline of the steps:
(§1)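 M. smegmatis mc2 155 grown on Columbia blood agar with 5% horse blood at 37 °C. Compounds in DMSO, serially diluted in Mueller-Hinton broth or 7H9 T ADC. Inoculum set to McFarland 0.5, then 5 × 10^5 cfu/mL, mixed 1:1 with the dilutions. Read with MTT after 72 h at 37 °C. MIC is the lowest concentration inhibiting growth.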

Experiment [2] has as its system Mycolicibacterium smegmatis MC2 155. Briefly: Inhibition of Multidrug resistance efflux pump in Mycobacterium smegmatis str. MC2 155 ATCC 700084 assessed as fractional inhibitory concentration index in presence of rifampicin. Summed up:
(§2)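 Combination testing in MHB broth dilution against mc2 155. Either the modulator or the antibiotic (EtBr or rifampicin) was held in the medium while the partner was serially diluted. 5 × 10^5 cfu/mL inoculum, MTT read-out after 72 h at 37 °C. Fractional inhibitory concentration index derived from the combined MICs.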

Experiment [3] shares this test system. Briefly: Inhibition of Multidrug resistance efflux pump in Mycobacterium smegmatis str. MC2 155 ATCC 700084 assessed as increase in normalized ethidium bromide fluorescence efflux at 0.5 MIC level by fluorimetric assay (reference value: 0.581 +/- 0.051 ratio). An outline of the steps: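 Cells grown in 7H9 T ADC at 37 °C and loaded with 4 mg/L EtBr plus 256 mg/L verapamil. EtBr efflux followed fluorometrically in a microtiter plate with compounds at half their 7H9 T ADC MIC. Normalized fluorescence is the mean of the last 10 min of four assays, compared with the EtBr control.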

Experiment [4] has the same test system. Briefly: Inhibition of Multidrug resistance efflux pump in Mycobacterium smegmatis str. MC2 155 ATCC 700084 assessed as increase in relative ethidium bromide fluorescence accumulation at 0.5 MIC level by fluorimetric assay (reference value: 6057.1 +/- 508.6 RFU). Summed up:
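Cells grown in 7H9 T with 10% ADC at 37 °C. Compounds at half their 7H9 T ADC MIC, with 0.5 mg/L EtBr and 0.4% glucose at 37 °C. Fluorescence tracked in a microtiter plate until steady state. Relative fluorescence is the mean of the last 10 min of four assays, compared with the EtBr-only control.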

For experiment [5] the test system is unchanged. In words: Inhibition of Multidrug resistance efflux pump in Mycobacterium smegmatis str. MC2 155 ATCC 700084 assessed as reduction in ciprofloxacin bromide MIC presence of test compound at 16 mg/L. An outline of the steps: (§3)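 Broth dilution in MHB with strain mc2 155 from blood agar. Modulator at half its MHB MIC was included in the medium while the antibiotic or EtBr was serially diluted. Inoculum 5 × 10^5 cfu/mL. MTT read-out after 72 h at 37 °C. Value is the fold change in MIC.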

Experiment [6] has the same test system. Briefly: Inhibition of Multidrug resistance efflux pump in Mycobacterium smegmatis str. MC2 155 ATCC 700084 assessed as reduction in ethambutol bromide MIC presence of test compound at 16 mg/L. Summed up: as §3
Experiment [7] has as its system Mycolicibacterium smegmatis. Briefly: Antimicrobial activity against Mycobacterium smegmatis str. MC2 155 ATCC 700084 incubated for 72 hrs in 7H9 T medium supplemented with 10% Middlebrook ADC enrichment by MTT assay. The format is functional. The settings on record: MC2 155 ATCC 700084, 72 h. An outline of the steps: as §1
The subject of experiment [8] is Mycolicibacterium smegmatis MC2 155. Briefly: Inhibition of Multidrug resistance efflux pump in Mycobacterium smegmatis str. MC2 155 ATCC 700084 assessed as fractional inhibitory concentration index in presence of ethidium bromide. An outline of the steps: as §2
Experiment [9] has the same test system. Briefly: Inhibition of Multidrug resistance efflux pump in Mycobacterium smegmatis str. MC2 155 ATCC 700084 assessed as reduction in isoniazid bromide MIC presence of test compound at 16 mg/L. Summed up: as §3
The test system is the same in experiment [10]. Briefly: Inhibition of Multidrug resistance efflux pump in Mycobacterium smegmatis str. MC2 155 ATCC 700084 assessed as reduction in ethidium bromide MIC presence of test compound at 16 mg/L. Summed up:
as §3

Experiment [11] has the same test system. Briefly: (§4) Inhibition of Multidrug resistance efflux pump in Mycobacterium smegmatis str. MC2 155 ATCC 700084 assessed as increase in normalized ethidium bromide fluorescence efflux at 0.5 MIC level by fluorimetric assay.
The nature of experiment [12]: as §4. The arrangement: species or system Mycolicibacterium smegmatis MC2 155.
For experiment [13], the system named is Mycolicibacterium smegmatis MC2 155. In words: Inhibition of Multidrug resistance efflux pump in Mycobacterium smegmatis str. MC2 155 ATCC 700084 assessed as reduction in rifampicin bromide MIC presence of test compound at 16 mg/L. An outline of the steps:
as §3

The test system is the same in experiment [14]. In words: Inhibition of Multidrug resistance efflux pump in Mycobacterium smegmatis str. MC2 155 ATCC 700084 assessed as reduction in ethidium bromide MIC presence of test compound at 64 mg/L. Summed up:
as §3

The test system is the same in experiment [15]. Briefly: Inhibition of Multidrug resistance efflux pump in Mycobacterium smegmatis str. MC2 155 ATCC 700084 assessed as reduction in ciprofloxacin bromide MIC presence of test compound at 64 mg/L. An outline of the steps: as §3
Experiment [16] shares this test system. In words: Inhibition of Multidrug resistance efflux pump in Mycobacterium smegmatis str. MC2 155 ATCC 700084 assessed as reduction in rifampicin bromide MIC presence of test compound at 64 mg/L. Summed up:
as §3

For experiment [17] the test system is unchanged. Briefly: Inhibition of Multidrug resistance efflux pump in Mycobacterium smegmatis str. MC2 155 ATCC 700084 assessed as reduction in isoniazid bromide MIC presence of test compound at 64 mg/L. Summed up: as §3
Experiment [18] has the same test system. In words: Inhibition of Multidrug resistance efflux pump in Mycobacterium smegmatis str. MC2 155 ATCC 700084 assessed as reduction in ethambutol bromide MIC presence of test compound at 64 mg/L. Summed up: as §3
The test system is the same in experiment [19]. In words: Inhibition of Multidrug resistance efflux pump in Mycobacterium smegmatis str. MC2 155 ATCC 700084 assessed as reduction in ethambutol bromide MIC presence of test compound at 32 mg/L. An outline of the steps:
as §3

Experiment [20] shares this test system. Briefly: Inhibition of Multidrug resistance efflux pump in Mycobacterium smegmatis str. MC2 155 ATCC 700084 assessed as reduction in ciprofloxacin bromide MIC presence of test compound at 32 mg/L. An outline of the steps:
as §3

For experiment [21] the test system is unchanged. Briefly: Inhibition of Multidrug resistance efflux pump in Mycobacterium smegmatis str. MC2 155 ATCC 700084 assessed as reduction in isoniazid bromide MIC presence of test compound at 32 mg/L. Summed up:
as §3

Experiment [22] shares this test system. In words: Inhibition of Multidrug resistance efflux pump in Mycobacterium smegmatis str. MC2 155 ATCC 700084 assessed as reduction in ethidium bromide MIC presence of test compound at 32 mg/L. Summed up: as §3
For experiment [23] the test system is unchanged. In words: Inhibition of Multidrug resistance efflux pump in Mycobacterium smegmatis str. MC2 155 ATCC 700084 assessed as reduction in rifampicin bromide MIC presence of test compound at 32 mg/L. Summed up: as §3

Take `CCCCCCCC(=O)CCc1ccc(O)c(OC)c1`: the MIC in experiment [1] was 32 mg/L (≈ 115 µM); in experiment [7], no less than 128 mg/L. The values for the fractional inhibitory concentration index (FICI) in experiment [2] and in [8] were 0.5 and 0.25, respectively. In addition, the Ratio in experiment [3] was determined as 0.793. The RFU in [4] was 24600. The fold change (FC) came out at 1 in experiment [5]; 1 in experiment [6]; 4 in experiment [9]; 8 in experiment [10]; 4 in [13]. In [11], the inhibition result was “Dose-dependent effect”. For the same compound, the IC50 in experiment [12] came to 63.6 µM.

`CCCCC[C@H](O)C[C@H](O)CCc1ccc(O)c(OC)c1`: the MIC in [1] and in experiment [7] was no less than 128 mg/L in each case. The fractional inhibitory concentration index (FICI) turned out to be 2 in experiment [2] and 1 in [8]. Also, the fold change (FC) worked out at 2 in experiment [14]; 1 in [15]; 1 in [16]; 1 in [17]; 1 in experiment [18].

For the compound `CCCCCCCC(O)CCc1ccc(O)c(OC)c1` (racemic), the MIC in experiment [1] turned out to be 32 mg/L (≈ 114 µM); in [7], 128 mg/L (≈ 456 µM). The fractional inhibitory concentration index (FICI) in experiment [2] came out at 0.75; in experiment [8], 0.38. The Ratio in experiment [3] stood at 0.792. Moreover, the RFU in [4] amounted to 24700. In addition, the fold change (FC) in experiment [5] stood at 2; in experiment [6] it was 2; in experiment [9] it was 1; in experiment [10], 4; in [13], 4. For the same compound, in experiment [12], the IC50 is 69.2 µM.

Turning to `CCCCc1ccc(CCc2ccc(O)c(OC)c2)o1`, the MIC is 32 mg/L (≈ 117 µM) in [1] and no less than 128 mg/L in experiment [7]. The fractional inhibitory concentration index (FICI) in experiment [2] and in [8] was 0.19 throughout. In [3], the Ratio amounted to 0.778. Further, in experiment [4], the RFU worked out at 17200. The fold change (FC) in experiment [5] is 2; in [6], 2; in [9], 4; in [10], 8; in [13], 16.

As for `CCCCCCC[C@H](O)CC(=O)CCc1ccc(O)c(OC)c1`, the MIC was 64 mg/L (≈ 198 µM) in experiment [1] and no less than 128 mg/L in experiment [7]. Besides, the fractional inhibitory concentration index (FICI) turned out to be 1 in experiment [2] and 0.19 in experiment [8]. In addition, the Ratio in experiment [3] was determined as 0.795. Besides, the fold change (FC) in experiment [19] is 2; in [20] it was 2; in experiment [21] it was 2; in experiment [22], 8; in [23] it was 2. Besides, the RFU in experiment [4] was found to be 21900. Moreover, in [12], the IC50 was 83.1 µM.

As to `CCCCC[C@H](O)CC(=O)CCc1ccc(O)c(OC)c1` [GINGEROL], the MIC in experiment [1] and in experiment [7] was no less than 128 mg/L throughout. Also, the figures for the fractional inhibitory concentration index (FICI) in experiment [2] and in [8] were 2 and 1, respectively. For the same compound, the fold change (FC) in experiment [14] amounted to 2; in [15], 1; in [16], 1; in experiment [17], 1; in experiment [18], 1.

For the compound `CCCCC[C@H](O)C[C@@H](O)CCc1ccc(O)c(OC)c1`, the MIC in experiment [1] and in experiment [7] was no less than 128 mg/L in each case. In addition, the fractional inhibitory concentration index (FICI) turned out to be 2 in [2] and 1 in experiment [8]. Further, the fold change (FC) in experiment [14] was 2; in [15], 1; in experiment [16], 1; in experiment [17] it was 1; in experiment [18], 1.

Take `CCCCCC(=O)CC(=O)CCc1ccc(O)c(OC)c1`: the MIC in experiment [1] is 128 mg/L (≈ 438 µM); in experiment [7] it was no less than 128 mg/L. For the same compound, the fractional inhibitory concentration index (FICI) in experiment [2] came to 0.5; in experiment [8], 0.25. Besides, the fold change (FC) in experiment [14] amounted to 8; in [15], 2; in experiment [16] it was 4; in experiment [17], 2; in experiment [18], 1. Moreover, the Ratio in [3] was found to be 0.789. In addition, the RFU in experiment [4] was determined as 17800.

As to `CCCCC[C@H](O)CC(=O)CCc1ccc(OC)c(OC)c1`, the MIC in experiment [1] and in [7] was no less than 128 mg/L throughout. In addition, the fractional inhibitory concentration index (FICI) was 2 in experiment [2] and 0.63 in experiment [8]. For the same compound, the fold change (FC) in experiment [14] turned out to be 2; in experiment [15], 1; in experiment [16], 1; in experiment [17] it was 1; in [18] it was 1. Moreover, the Ratio in [3] was 0.746. The RFU in experiment [4] was 11800.

The values above are taken from ChEMBL document CHEMBL2069298, “Putative mycobacterial efflux inhibitors from the seeds of Aframomum melegueta” (J Nat Prod, 2012).
